Compound activity as filed in PubChem BioAssay.
Kir21 block = inhibitors of mouse Kir2.1 inward-rectifier potassium channel. HEK293-Kir2.1, FluxOR thallium flux fluorescence; hits give low values. B-score at 10 µM. actives 0.85% (n = 310,000). AID 1672;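 active = fluorescence ratio B-score at or below minus 3 SD of library scores, with starting-brightness B-score within 2 SD, cut at about -4.2 in these data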;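 note: channel flux triggered by added potassium and thallium sulfate stimulus; B-score of peak minus minimum fluorescence over baseline after thallium stimulus; more negative B-score means stronger Kir2.1 block with less thallium influx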
KCNQ1 act = potentiates or activates the human KCNQ1 potassium channel; P51787; CHO-K1 KCNQ1, thallium flux FluxOR fluorescence; hits give high values; B-score at 10 µM; actives 0.35% (n = 310,000); AID 2648;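 active = fluorescence ratio B-score, a plate-corrected score, at least three library SD, with initial intensity B-score within 5 SD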
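Doses: Single concentration per compound, DMSO matched to controls | Test system: KCNQ1-transfected CHO-K1 cells | Timing: 90 min dye loading and 20 min compound exposure, both at room temperature | Measured by: Kinetic FluxOR thallium fluorescence, 10-s 1-Hz baseline, 110-s post-stimulus read | Medium: Assay buffer with matched DMSO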
KCNQ1 block = human KCNQ1 channel inhibition | P51787 | CHO-K1 KCNQ1, FluxOR thallium flux fluorescence; hits give high values | B-score at 10 µM | actives 1.3% (n = 310,000) | AID 2642;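 active = compounds whose thallium flux B-score, printed positive for inhibition, exceeds three library SD while starting fluorescence stays within three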;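 note: channel opened by potassium depolarization with thallium stimulus after 20 min compound exposure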
KCNK3 block = human KCNK3 channel inhibition, primary screen; O14649; CHO-KCNK3 thallium flux, FluxOR fluorescence; hits give low values; B-score at 10 µM; actives 0.84% (n = 340,000); AID 602410;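 active = B-score under library mean minus 4 SD, starting fluorescence ratio at most library mean plus 5 SD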;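 note: more negative B-score means stronger inhibition of thallium flux through KCNK3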
KCNK9 block = blocks the human KCNK9 two-pore domain potassium channel; Q9NPC2; HEK293 KCNK9, FluxOR thallium flux fluorescence; hits give low values; B-score at 10 µM; actives 1.2% (n = 310,000);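 active = ratio B-score over 3 SD below the library mean, with starting fluorescence within 5 SD of its mean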;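 note: negative B-score means less thallium flux so channel inhibition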
hERG rescue = compounds protecting human hERG from proarrhythmic drug block; CHO-hERG, FluxOR thallium flux, dofetilide IC70 present; AID 1511; activation (rescue from dofetilide block), less the hit threshold, % at 10 µM; actives 0.51% (n = 310,000);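 active = activation above the mean of controls blocked by dofetilide plus 5 SD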;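 note: thallium influx through hERG after potassium depolarization seen as dye fluorescence rise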
An asterisk follows results filed as active; i = inactive; . = not tested or not shown. Hits are enriched below; roughly 3.8% of the tested compounds scored in any of these assays.

SMILES	Kir21 block	KCNQ1 act	KCNQ1 block	KCNK3 block	KCNK9 block	hERG rescue
c1cc2c(cc1N1CCCCC1)C1CC2CCN1 (stereo not drawn)	.	.	.	i	.	.
Cc1ccc(C(=O)N[C@@H](C)CN2C3=NC[C@H](Cc4ccccc4)N3C[C@H]2Cc2ccc(O)cc2)cc1Br	-5.4*	i	i	.	i	-19
Oc1cccc2cccnc12	-0.48	i	i	.	-11*	-2
COc1ccc(NC2Oc3cc4c(cc3C(c3cc(OC)c(OC)c(OC)c3)C2C)OCO4)cc1 (stereo not drawn)	.	.	.	i	.	.
COc1cccc(CCNCc2ccc(SC)cc2)c1	-7.5*	i	i	i	i	-13
C#CCN[C@H](C)Cc1ccccc1	.	.	.	i	.	.
COc1ccc(CCNCc2c(OC)ccc3ccccc23)cc1	-11*	i	i	i	i	-14
Cc1ccccc1-[n+]1c(-c2ccccc2)cc(-c2ccccc2)cc1-c1ccccc1	-16*	i	10*	i	i	-41
CC(Cc1ccccc1)NCc1ccccc1O (stereo not drawn)	-5.5*	i	i	i	i	-10
[O-]c1ccccc1-[n+]1c(-c2ccccc2)cc(-c2ccccc2)cc1-c1ccccc1	-9.7*	i	6*	i	-7.4*	-41
CCOC(=O)c1cnc(SCc2ccc(Cl)c(Cl)c2)nc1N1CC1	.	.	.	i	.	.
CC1=Nc2ccccc2/C1=C/c1c(O)[nH]c(=O)[nH]c1=O	0.48	i	i	i	i	-2
O=c1[nH]c(O)c(/C=C2/C=CC(c3cc(Cl)ccc3Cl)=N2)c(=O)[nH]1	0.34	i	i	i	i	7.2*
O=S(=O)(NC1CCCCC1)OCC(Cl)(Cl)Cl	0.11	i	i	i	i	-5
NC(=O)Cn1cc(C(=O)c2ccccc2)c2ccccc21	1.1	i	i	i	i	-11
CC(NS(=O)(=O)OCC(Cl)(Cl)Cl)c1ccccc1 (stereo not drawn)	-5.7*	i	i	i	i	-5
O=C(O)c1ccc(-[n+]2c(-c3ccccc3)cc(-c3ccccc3)cc2-c2ccccc2)cc1	-0.64	i	i	i	i	-2
COc1ccc(Cc2nccc3cc(OC)c(OC)cc23)cc1OC	-8.3*	i	i	i	i	-16
CCCOC(=O)c1ccc(-[n+]2c(-c3ccccc3)cc(-c3ccccc3)cc2-c2ccccc2)cc1	-11*	i	12*	i	-7.7*	-36
CCCC/C(=N\O)c1c[nH]c2ccccc12	-0.62	i	i	i	-7.5*	1
Clc1ccc2c(c1)C(OC1CN3CCC1CC3)c1ccccc1CS2 (stereo not drawn)	-5.9*	i	i	i	i	-15
O/N=C/c1c[nH]c2ccccc12	0.01	i	i	i	i	-9
C[n+]1c(-c2ccccc2)cc(CCCCc2cc(-c3ccccc3)[n+](C)c(-c3ccccc3)c2)cc1-c1ccccc1	-0.16	i	7*	i	i	-21
Nc1ccccc1-[n+]1c(-c2ccccc2)cc(-c2ccccc2)cc1-c1ccccc1	-5.8*	i	7*	i	i	-17
Oc1ccc(C2NCc3ccccc3-n3cccc32)cc1Cl (stereo not drawn)	-8.9*	i	i	i	i	-12
Cc1cc(OC(C)C(=O)NCC2CCC(C(=O)O)CC2)c2c3c(c(=O)oc2c1)CCC3 (stereo not drawn)	0.67	i	i	i	i	-3
CC(O)C1C=CC=CC(=O)OC2CC3OC4C5OC5(C)C(O)CC4(COC(=O)C(O)C(C)CCO1)C2(C)C31CO1 (stereo not drawn)	.	.	.	i	.	.
CN1CCN(c2ccc([N+](=O)[O-])c3no[n+]([O-])c23)CC1	-6.6	i	10*	i	i	-36
CCN1CCN(c2cc(N3CCCC3)c([N+](=O)[O-])cc2F)CC1	-4.2*	i	i	i	i	-6
